For orientation: Cmax means the highest concentration seen after dosing. The CL/F is clearance divided by bioavailability, as obtained after extravascular dosing. The term IC50 denotes the concentration needed to halve the response being measured. As a reminder, the half-life is the time needed for the level to fall by half in the phase considered. Low readings indicate fast loss, high ones slow loss.

This is an account of results in ChEMBL document CHEMBL5104108, “Concise synthesis and biological activity evaluation of novel pyrazinyl-aryl urea derivatives against several cancer cell lines, which can especially induce T24 apoptotic and necroptotic cell death” (RSC Med Chem, 2022).

Data set [1] deals with T-24. The experiment in a line: Induction of mitochondrial dysfunction in human T24 cells assessed as decrease in mitochondrial membrane potential at 5 to 10 uM measured by JC-1 staining based assay. The following applies: dose 5-10 µM. It counts as functional, cell-based. In a few lines: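 Floating and adherent T24 cells pooled after pretreatment. Washed in cold PBS and stained in the dark with JC-1 (10 μg mL−1). Red and green fluorescence imaged by laser scanning confocal microscopy, five random fields per sample.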

A short description of data set [2]: Cmax in Sprague-Dawley rat at 12 mg/kg, IG measured HPLC analysis. The following applies: in vivo, po. The data set is classed as ADME, organism-based. Set-up: dose 12 mg/kg, route ig.
Data set [3] is described as follows: Clearance in Sprague-Dawley rat at 12 mg/kg, IG measured HPLC analysis. As to conditions: in vivo, po. The data set is classed as ADME, organism-based.
Data set [4] is described as follows: Clearance in Sprague-Dawley rat at 6 mg/kg, IG measured HPLC analysis. It counts as ADME, organism-based. As to conditions: in vivo, po.
A short description of data set [5]: AUMC in Sprague-Dawley rat at 12 mg/kg, IG measured HPLC analysis. The data set is classed as ADME, organism-based. As to conditions: in vivo, po.
Data set [6] deals with T-24. The experiment in a line: Induction of apoptosis in human T24 cells assessed as increase in caspase-3 expression at 0 to 5 uM measured by Western blot analysis. As to conditions: dose 0-5 µM. It counts as functional, cell-based. The essentials: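 Apoptosis-related proteins measured by Western blot in T24 lysates: 40 μg protein per lane by SDS-PAGE, PVDF transfer, primary and peroxidase-linked secondary antibodies, ECL detection, densitometry of gray values with β-actin as loading control.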

Data set [7] in a line: AUMC in Sprague-Dawley rat at 6 mg/kg, IG measured HPLC analysis. The data set is classed as ADME, organism-based. As to conditions: in vivo, po.
For data set [8], the system named is T-24. The data set can be described thus: Induction of necroptosis in human T24 cells assessed as viable cells at 7.5 uM and measured by trypan blue exclusion assay. It counts as functional. The following applies: read-out: Activity. The essentials:
(§1)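 T24 cells (2 × 10^5/well) exposed for 16 h with or without Nec-1 (60 μM), then stained with trypan blue. Viable and dead cells counted. Result given as % viable cells relative to untreated control.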

Data set [9] relates to T-24. The data set can be described thus: Induction of necroptosis in human T24 cells assessed as viable cells at 10 uM and measured by trypan blue exclusion assay. As to conditions: read-out: Activity. It counts as functional. The essentials: as §1
Data set [10] concerns T-24. The experiment in a line: Up-regulation of MLKL mRNA expression in human T24 cells at 7.5 to 12.5 uM measured by RT-PCR analysis. It counts as functional, cell-based. The following applies: dose 7.5-12.5 µM. The essentials:
(§2)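 Total T24 RNA extracted with TRIzol. RT-PCR normalized to GAPDH, relative expression by 2−ΔΔCt versus control. Incubation 16 h for RIPK1/RIPK3/MLKL. At least three independent experiments, each in triplicate.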

The subject of another data set is MGC-803. The data set can be described thus: Antiproliferative activity against human MGC-803 cells measured after 48 hrs by MTT assay. The data set is classed as functional, cell-based. The following applies: MGC-803, 48 h. In a few lines: (§3)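 Cells seeded 5 × 10^3 per well, grown overnight at 37 °C, then exposed to compound at final 1–40 μM (1, 2.5, 5, 7.5, 10, 12.5, 15, 20, 30, 40 μM) for the stated period. MTT added, 4 h at 37 °C, formazan dissolved in DMSO, absorbance read. IC50 = concentration killing 50% of cells relative to untreated control; mean ± S.D. of four independent experiments.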
(In general: Formazan colour is commonly taken as a measure of viable cells.)

Data set [11] in a line: Half-life in Sprague-Dawley rat at 6 mg/kg, IG measured HPLC analysis. The data set is classed as ADME, organism-based. As to conditions: in vivo, po.
Data set [12] deals with T-24. The data set can be described thus: Down-regulation of p-RIPK1 expression in human T24 cells at 7.5 to 10 uM measured in presence of 60 uM Nec-1 after 16 hrs by Western blot analysis. It counts as functional, cell-based. The following applies: dose 7.5-10 µM. The essentials: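 T24 cells co-incubated 16 h with or without Nec-1 (60 μM). Lysates quantified by BCA, 40 μg protein resolved by SDS-PAGE, transferred to PVDF, probed with primary and peroxidase-conjugated secondary antibodies, detected by ECL. Band gray values normalized to β-actin loading control.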

The test system of data set [13] is T-24. The experiment in a line: Up-regulation of RIPK3 mRNA expression in human T24 cells at 7.5 to 12.5 uM measured by RT-PCR analysis. The data set is classed as functional, cell-based. The following applies: dose 7.5-12.5 µM. The essentials: as §2
The subject of data set [14] is T-24. The experiment in a line: Antiproliferative activity against human T24 cells measured after 48 hrs by MTT assay. The data set is classed as functional, cell-based. The following applies: T-24, 48 h. In a few lines:
as §3

Data set [15] concerns T-24. The experiment in a line: Up-regulation of p-RIPK3 expression in human T24 cells at 7.5 to 10 uM measured after 16 hrs by Western blot analysis. The data set is classed as functional, cell-based. As to conditions: dose 7.5-10 µM. (Immunoblotting shows a protein as a band on a membrane.)

SMILES strings stand for the structures. The source made the active and inactive calls.

Regarding `O=C(Nc1ccc(C(F)(F)F)cc1)Nc1cccc(CNc2nccnc2Cl)c1`, the result in the data set with T-24 [1], with T-24 [6], in the data set with T-24 [10], in the data set on T-24 [12], in the data set on T-24 [13] and in the data set on T-24 [15] was Active. The Cmax in data set [2] stood at 3360 ng/mL. For the same compound, the CL/F in data set [3] is 0.659 mL/min; in data set [4], 0.811 mL/min. Moreover, the figures for the AUMC in [5] and in data set [7] were 1494860 hr2.ng/ml and 606261 hr2.ng/ml, respectively. Further, in the data set with T-24 [8], the viability at 7.5 µM amounted to 51%. Moreover, the viability at 10 µM in the data set on T-24 [9] was 38%. The half-maximal inhibitory concentration (IC50) was 6.91 µM in the data set with MGC-803 and 4.58 µM in the data set with T-24 [14]. Moreover, in [11], the half-life is 6.56 h.
